The target in data set [1] is Tumour suppressor p53/oncoprotein Mdm2 (Homo sapiens) (UniProt P04637+Q00987). Description: Inhibition of human recombinant p53-MDM2 interaction assessed as p53 release by NMR spectroscopy relative to untreated control. Format: protein assay. The essentials:
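Complex formed from refolded recombinant His-tagged human p53 (residues 1-312, expressed in E. coli BL21(DE3) RIL) and refolded MDM2, mixed 1:2, with excess MDM2 removed by gel filtration. Complex at 0.1 mM in 50 mM phosphate pH 7.4, 150 mM KCl, 5 mM DTT; formal protein:inhibitor molar ratio 1:1.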

The nature of data set [2]: Solubility of the compound in phosphate buffer at pH 7.4 by UV-Visible spectrophotometry. Format: physicochemical. The essentials:
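10 mM DMSO stock added one microlitre at a time, 10 min apart, to 20 mM phosphate buffer with 150 mM KCl, pH 7.4, at 25 °C. Precipitation followed as the rise in light-scattering absorbance over 500–900 nm.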

The test system of data set [3] is M14. Description: Induction of apoptosis in human M14 cells assessed as accumulation of p53 in nuclear fraction after 48 hrs by Western blotting analysis relative to control. In kind it is functional, cell-based.
For data set [4], the system named is M14. The experiment in a line: Induction of apoptosis in human M14 cells assessed as accumulation of p53 in nuclear fraction after 24 hrs by Western blotting analysis relative to control. Format: functional, cell-based. (In general: Immunoblotting shows a protein as a band on a membrane.)
Data set [5] concerns M14. Description: Induction of p53 expression in human M14 cells after 48 hrs by Western blotting analysis. In kind it is functional, cell-based. The method, boiled down:
(§1)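 Treated cells lysed in modified RIPA buffer (10 mM Tris-HCl pH 7.4, 150 mM NaCl, 1 mM EDTA, 1% NP40, 0.1% deoxycholate, 1 mM PMSF, protease inhibitors). Equal protein loads separated on 10–12% SDS-PAGE and blotted to nitrocellulose. Blocked in 10% milk/0.1% Tween-20, probed with anti-cyclin A or anti-p53 and HRP secondary; tubulin used as loading reference.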

The subject of data set [6] is M14. The experiment in a line: Cell cycle arrest at G1/S phase in human M14 cells assessed as increase in cyclin A expression at IC50 after 48 hrs by Western blotting analysis. In kind it is functional, cell-based. The essentials:
as §1

The test system of data set [7] is M14. The experiment in a line: Cell cycle arrest at G1/S phase in human M14 cells assessed as increase in cyclin A expression at IC50 after 24 hrs by Western blotting analysis. Format: functional, cell-based. The essentials:
as §1

For data set [8], the system named is M14. Description: Cell cycle arrest at S phase in human M14 cells assessed as change in size of nucleus after 24 hrs by DAPI staining-based fluorescence microscopy. In kind it is functional. The method, boiled down:
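M14 cells grown on coverslips and dosed after 24 h. Fixed in 3.7% formaldehyde for 30 min, quenched with 0.1 M glycine, then DAPI-stained 20 min at room temperature. Nuclear areas measured by fluorescence microscopy image analysis. Mean ± SEM of at least twenty measurements; one-way ANOVA with Bonferroni post test.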

In data set [9] the test system is M14. Description: Induction of apoptosis in human M14 cells after 48 hrs by propidium iodide staining-based flow cytometry. In kind it is functional, cell-based. The method, boiled down:
(§2)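 5 × 10^4 M14 cells cultured 24 h, then dosed and cultured a further 24 or 48 h. Permeabilized cells labelled 30 min at 4 °C with propidium iodide in 0.1% sodium citrate/0.1% Triton X-100, then analysed by flow cytometry. For cell cycle, 10,000 events per sample assigned to G0/G1, S and G2/M. Each determination repeated three times.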
On the technique in general: In flow cytometry, cells or beads pass a laser one at a time.

Data set [10] has as its system M14. The experiment in a line: Cell cycle arrest in human M14 cells assessed as accumulation at G2/M phase after 24 hrs by propidium iodide staining-based flow cytometry. In kind it is functional. The conditions noted are these: in the assay text read “accumulation at S phase” for “accumulation at G2/M phase”. The essentials: as §2
For data set [11], the system named is M14. Description: Cell cycle arrest in human M14 cells assessed as accumulation at S phase after 24 hrs by propidium iodide staining-based flow cytometry. Format: functional. The method, boiled down: as §2
The subject of data set [12] is M14. The experiment in a line: Cell cycle arrest in human M14 cells assessed as accumulation at G0/G1 phase after 24 hrs by propidium iodide staining-based flow cytometry. Format: functional. The following applies: in the assay text read “accumulation at S phase” for “accumulation at G0/G1 phase”. The method, boiled down:
as §2

In data set [13] the test system is M14. Description: Antiproliferative activity against human M14 cells assessed as cell viability incubated for 24 hrs followed by compound washout measured after 48 hrs by MTT assay. In kind it is functional, cell-based. The essentials:
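M14 cells exposed for 24 h, then medium removed and cells resuspended in compound-free medium. Further incubation for 24 and 48 h, then viability read by MTT: 1 mg/mL for 1–3 h at 37 °C, formazan dissolved in DMSO, absorbance at 550 and 620 nm.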
In general terms: Formazan colour is commonly taken as a measure of viable cells.

A further data set concerns RAW264.7. The experiment in a line: Antiproliferative activity against mouse RAW264.7 cells after 48 hrs by MTT assay. Format: cell-based. The conditions noted are these: RAW264.7, 48 h. The essentials: (§3)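 Cells grown at 37 °C in DMEM with 25 mM glucose, 10% fetal calf serum, penicillin/streptomycin and 2 mmol/L glutamine. 5000 cells per well; after 24 h, exposed to 100 nM–100 µM for 24 and 48 h. MTT 1 mg/mL for 1–3 h at 37 °C, formazan dissolved in DMSO, absorbance read at 550 and 620 nm. IC50 from four-parameter sigmoidal nonlinear regression.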

For data set [14], the system named is M14. Description: Cytostatic activity against human M14 cells at 5 to 10 uM after 24 hrs by trypan blue dye exclusion assay relative to control. In kind it is functional, cell-based. The essentials: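 Exponentially growing M14 cells plated and grown 24 h. Then treated at 5 and 10 µM in 0.1% DMSO for 24, 48 or 72 h. Stained with 0.2% trypan blue and counted in a hemocytometer; percentage of dead cells calculated.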

A further data set relates to Jurkat. Description: Antiproliferative activity against human Jurkat cells after 48 hrs by MTT assay. Format: functional, cell-based. The essentials:
as §3

Another data set concerns Huh-7. The experiment in a line: Antiproliferative activity against human HuH7 cells after 48 hrs by MTT assay. In kind it is functional, cell-based. The conditions noted are these: Huh-7, 48 h. The essentials:
as §3

The next data set relates to MCF7. Description: Antiproliferative activity against human MCF7 cells after 48 hrs by MTT assay. Format: functional, cell-based. The conditions noted are these: MCF7, 48 h. The method, boiled down:
as §3

The subject of data set [15] is M14. The experiment in a line: Antiproliferative activity against human M14 cells after 48 hrs by MTT assay. In kind it is functional, cell-based. The conditions noted are these: M14, 48 h. The method, boiled down:
as §3

The subject of data set [16] is M14. Description: Induction of p53 expression in human M14 cells after 24 hrs by Western blotting analysis. In kind it is functional, cell-based. The method, boiled down:
as §1

The values that follow come from ChEMBL document CHEMBL2417381, “New anticancer agents mimicking protein recognition motifs” (J Med Chem, 2013).

Activity calls are given as the source filed them. No cut-off for these calls is given here.

Tumour suppressor p53/oncoprotein Mdm2 (Homo sapiens), sequence (P04637 whole entry, looked up, the tested form may be a part): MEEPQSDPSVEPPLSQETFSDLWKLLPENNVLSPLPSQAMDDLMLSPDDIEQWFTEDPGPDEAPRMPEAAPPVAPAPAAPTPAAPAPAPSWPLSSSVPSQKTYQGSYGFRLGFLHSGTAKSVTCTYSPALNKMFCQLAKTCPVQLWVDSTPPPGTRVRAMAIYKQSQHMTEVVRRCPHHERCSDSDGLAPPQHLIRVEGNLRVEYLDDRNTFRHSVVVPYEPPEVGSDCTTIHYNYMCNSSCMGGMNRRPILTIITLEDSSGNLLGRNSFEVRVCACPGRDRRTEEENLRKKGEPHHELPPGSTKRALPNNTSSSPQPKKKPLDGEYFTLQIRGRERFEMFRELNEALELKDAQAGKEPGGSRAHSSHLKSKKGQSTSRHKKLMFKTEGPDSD
Tumour suppressor p53/oncoprotein Mdm2 (Homo sapiens), sequence (Q00987 whole entry, looked up, the tested form may be a part): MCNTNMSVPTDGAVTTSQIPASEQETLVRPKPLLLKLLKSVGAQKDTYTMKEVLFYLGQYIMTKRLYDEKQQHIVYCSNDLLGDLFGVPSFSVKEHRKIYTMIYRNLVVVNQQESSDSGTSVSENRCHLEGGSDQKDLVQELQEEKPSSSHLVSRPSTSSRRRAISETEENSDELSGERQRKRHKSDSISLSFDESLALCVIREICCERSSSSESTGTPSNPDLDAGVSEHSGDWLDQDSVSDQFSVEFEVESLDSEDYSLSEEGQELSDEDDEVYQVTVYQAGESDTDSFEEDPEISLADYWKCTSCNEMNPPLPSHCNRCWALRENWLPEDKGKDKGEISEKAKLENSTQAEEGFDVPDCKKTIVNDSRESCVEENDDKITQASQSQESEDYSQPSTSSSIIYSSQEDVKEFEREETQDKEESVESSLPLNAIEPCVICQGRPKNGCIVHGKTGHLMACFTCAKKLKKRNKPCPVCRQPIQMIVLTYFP

As to `Cc1ccc(Cn2c(C(=O)NCc3cccc(Cl)c3)cc(C(=O)c3ccccc3)c2C)cc1`, the inhibition entry in [1] was “inactive”. Moreover, in [2], the solubility is not above 6.8 µM. Besides, the result in the data set on M14 [3], in the data set with M14 [5], in the data set with M14 [13] and in the data set with M14 [14] was inactive. The outcome with M14 [4], in the data set on M14 [6], with M14 [7], in the data set with M14 [8], in the data set with M14 [9] and in the data set with M14 [10] was Active. Also, the outcome in the data set with M14 [11], in the data set with M14 [12] and in the data set with M14 [16] was Active. For the same molecule, the IC50 in the data set with RAW264.7 was more than 100 µM; in the data set on Jurkat it was more than 100 µM; in the data set with Huh-7, more than 100 µM; in the data set on MCF7 it was more than 100 µM; with M14 [15], 2.5 µM.

`Cc1c(C(=O)c2ccccc2)cc(C(=O)NCc2cccc(Cl)c2)n1Cc1ccccc1`: the result with M14 [3], with M14 [5], in the data set on M14 [13] and in the data set with M14 [14] was inactive. Besides, the result in the data set on M14 [4], with M14 [7], with M14 [8], in the data set on M14 [9], in the data set on M14 [10] and in the data set on M14 [11] was Active. The result in the data set with M14 [12] and with M14 [16] was Active. Moreover, the IC50 is more than 100 µM with RAW264.7; more than 100 µM with Jurkat; more than 100 µM in the data set on Huh-7; more than 100 µM in the data set on MCF7; 7.5 µM in the data set on M14 [15].

With `Cc1c(C(=O)c2ccccc2)cc(C(=O)NCc2cccc(I)c2)n1Cc1ccccc1`, the outcome in the data set on M14 [3], in the data set on M14 [5], in the data set with M14 [13] and in the data set on M14 [14] was inactive. Also, the result in the data set with M14 [4], in the data set on M14 [6], in the data set on M14 [7], with M14 [8], in the data set with M14 [9] and with M14 [10] was Active. Further, the outcome with M14 [11], in the data set with M14 [12] and in the data set on M14 [16] was Active. In addition, the IC50 with RAW264.7 was more than 100 µM; in the data set on Jurkat it was more than 100 µM; with Huh-7 it was more than 100 µM; in the data set with MCF7, more than 100 µM; in the data set with M14 [15], 5 µM.

Broadly, the solubility is the dissolved amount per volume that the medium holds. Usually IC50 stands for the concentration that gives 50% inhibition. Low readings indicate higher potency, high ones lower potency.
